An excerpt weighted towards active compounds, which were near 2.8% of everything screened.
NPY Y1 blocker: NPY-Y1 (human) receptor antagonism | P25929 | HEK293-CNG Y1 cells, membrane potential fluorescence; NPY at EC95, then isoproterenol | inhibition, % at 3.6 µM | actives 1% (n = 200,000);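 active = inhibition above the campaign mean inhibition of all tested compounds plus 3 SD, cut at about 20% in these data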;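 note: 0% = DMSO wells given NPY plus isoproterenol and 100% = isoproterenol alone without NPY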
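Material: HEK293 cells co-expressing NPY Y1 receptor and cyclic-nucleotide gated channel. Timing: compound incubation 1 h at room temperature, readout 45 min post-stimulation. Signal: fluorescence, membrane potential probe.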
NPY-Y2 antag: antagonists of human neuropeptide Y receptor Y2. P49146. actives 0.99% (n = 140,000). NPY-Y2 expressing cells, antagonist mode. inhibition, % at 2.7 µM;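 note: 0% = vehicle with agonist challenge and 100% = reference antagonist with challenge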
MDM2 E3 inh: Mdm2 E3 ligase (human) inhibition; AID 1230; actives 0.11% (n = 210,000); cell-based MDM2 ubiquitination luciferase reporter, 2 h; 0 = plate control, 100 = twice control, blank-subtracted; signal enhancement, % at 5 µM;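 active = signal enhancement of 30% or more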;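 note: luminescence tracks abundance of the self-degrading MDM2-luciferase fusion protein; higher signal means inhibition of MDM2 E3 ligase activity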
Target sequence (Q00987 whole entry, looked up, the tested form may be a part): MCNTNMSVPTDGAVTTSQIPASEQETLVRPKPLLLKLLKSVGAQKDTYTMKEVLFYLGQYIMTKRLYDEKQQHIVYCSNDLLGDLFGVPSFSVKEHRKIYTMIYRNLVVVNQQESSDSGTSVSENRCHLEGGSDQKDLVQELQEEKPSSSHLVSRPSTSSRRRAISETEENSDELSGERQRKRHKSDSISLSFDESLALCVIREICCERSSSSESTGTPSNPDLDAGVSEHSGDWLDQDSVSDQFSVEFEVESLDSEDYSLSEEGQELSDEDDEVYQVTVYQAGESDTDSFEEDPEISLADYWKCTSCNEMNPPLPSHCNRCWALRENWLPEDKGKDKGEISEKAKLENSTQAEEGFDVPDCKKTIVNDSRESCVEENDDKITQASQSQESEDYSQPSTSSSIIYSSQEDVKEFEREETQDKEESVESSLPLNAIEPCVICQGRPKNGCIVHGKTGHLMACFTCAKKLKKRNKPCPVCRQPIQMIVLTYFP
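Assay system: stable mammalian line carrying autodegrading MDM2–luciferase fusion reporter; Input: 2000 cells in each well; Compound dosing: single-point 5 µM; Schedule: 2 h compound exposure at 37 °C; Signal: SteadyLite luciferase luminescence after 15 min room-temperature reagent incubation; Evaluation: % luminescence enhancement versus blank-corrected plate control mean; Benchmarks: plate controls and plate blanks.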
NPY-Y1 PAM-ag: potentiates or activates human NPY-Y1 receptor. activation, % at 3.6 µM. NPY-Y1 expressing cells, potentiator/agonist activation. actives 0.37% (n = 220,000). P25929; in the data active = activation above about 33%, passing the limit was not always enough;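 note: cells stimulated with NPY at EC10 then isoproterenol at EC100; 0% = low agonist plus stimulus and 100% = saturating agonist plus stimulus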
NPY2 pot ag: human NPY-Y2 potentiation or agonism, primary screen. cells expressing NPY-Y2, potentiator/agonist read-out. P49146. activation, % at 3.6 µM. actives 0.45% (n = 220,000); in the data active = activation above about 27%;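 note: cells stimulated with NPY near EC25 plus isoproterenol at EC100; 0% = vehicle plus submaximal agonist and 100% = vehicle plus saturating agonist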
Measles CPE: protection of cells from measles virus | protection (pct of control), % at 4 µM | Measles virus-infected cells, CPE protection, absorbance | AID 841 | actives 1.5% (n = 140,000); in the data active = protection mostly above about 24%, no sharp cut-off; inactive = mostly below about 26%
NPY1 antag conf: confirmation of human neuropeptide Y receptor Y1 antagonists; shares compounds with NPY Y1 blocker; HEK293-CNG NPY-Y1, membrane potential fluorescence, cAMP; NPY challenge against isoproterenol-raised cAMP; inhibition, % at 3.6 µM; actives 21% (n = 1,200); in the data active = inhibition above about 20%;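 note: 0% = vehicle with agonist plus stimulus and 100% = stimulus alone without agonist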
NPY-Y2 antag ct: human NPY-Y2 antagonism in NPY-Y1 counter-screen; shares compounds with NPY Y1 blocker; actives 28% (n = 1,200); HEK293 NPY-Y2 CNG membrane potential fluorescence; cells given NPY, then isoproterenol; inhibition, % at 3.6 µM; AID 1255;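 note: 0% = DMSO with agonist challenge and 100% = reference antagonist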
Numbers without * were called inactive; / = not tested or not shown. Cut-off read from the data, not from the text of the source, unless noted: active = inhibition above about 17%; inactive = the rest.

SMILES | NPY Y1 blocker | NPY-Y2 antag | MDM2 E3 inh | NPY-Y1 PAM-ag | NPY2 pot ag | Measles CPE | NPY1 antag conf | NPY-Y2 antag ct
COc1ccc(CC(=O)NC(C)c2nnc(SCC(=O)Nc3cc(C)ccc3OC)n2C)cc1 (stereo unspecified) | 3 | / | -7 | 17 | -1 | / | / | /
CCCCCCC(=O)Nc1nc(C)c(-c2csc(Nc3ccccc3OC)n2)s1 | 32* | 12 | 2 | 5 | 3 | 5 | 10 | 6
CC(/C=N/NC(=O)c1n[nH]c2c1CCC2)=C\c1ccccc1 | 22* | 5 | / | -16 | -28 | 2 | 7 | 17*
COc1ccc(CC(=O)NC(C)c2nnc(SCC(=O)Nc3ccccc3)n2C)cc1 (stereo unspecified) | -4 | / | -23 | 3 | -6 | / | / | /
COc1ccc(-c2cc(-c3n[nH]c(=S)n3-c3ccccc3OC)[nH]n2)cc1 | 32* | 16 | -3 | -66 | -15 | 4 | 37* | 66*
CN(C)Cc1cc(CCNC(=O)c2ccc(Cl)cc2)ccc1O | 22* | 2 | 4 | -11 | 5 | 9 | -1 | 2
COc1cccc(Cn2c(-c3nonc3N)nc3ccccc32)c1 | 26* | 12 | -17 | -43 | -16 | 13 | 11 | 14
COc1ccc(CCNC(=O)c2cc(C3CC3)on2)cc1OC | / | / | 9 | -7 | 5 | / | / | /
COc1ccc(N/N=C(\C=N\O)C(=O)c2ccc(OC)cc2)cc1 | 32* | -1 | -19 | -30 | -9 | 3 | 4 | 16
O=C(Cn1nc2n(c1=O)-c1ccccc1SC2)N/N=C/c1cccnc1 | / | / | -17 | 14 | 6 | / | / | /
CC(C)Sc1ncc(S(=O)(=O)c2ccccc2)c(=O)[nH]1 | 1 | / | -5 | -19 | -8 | / | / | /
OC(COc1ccc(CNCCc2ccc(C(F)(F)F)cc2)cc1)CN1CCCCC1 (stereo unspecified) | 25* | / | -10 | -17 | -17 | / | 16 | 18*
N#Cc1ccc(CSc2nnc(-c3ccccc3)n2Cc2ccco2)cc1 | 33* | 16 | -12 | 7 | -17 | 5 | 5 | 4
CN(CCOC(=O)c1cccc(F)c1)Cc1ccccc1 | 26* | 3 | / | -2 | -2 | 8 | 1 | 3
Cc1c(C(=O)OCC(C)C)[nH]c2c1C(=O)CC(c1cccs1)C2 (stereo unspecified) | 30* | 8 | -21 | -3 | -23 | 2 | 6 | 24*
CCOc1ccc(S(=O)(=O)Nc2cc(OC)ccc2OC)cc1 | 27* | 8 | -7 | -25 | -16 | 6 | 4 | 16
CC(C)(C)c1ccc(NC(=O)c2ccsc2)cc1 | / | / | -36 | -1 | -4 | / | / | /
Cc1cccc(-c2nsc(SCC(=O)NCC3CCCO3)n2)c1 (stereo unspecified) | 30* | / | 0 | 11 | -5 | / | 4 | 2
COc1cc2c(cc1NC(=O)c1ccc(C(C)(C)C)cc1)CCCC2 | 32* | 10 | -15 | -73 | -37 | 7 | 20 | 45*
COc1cccc(C(=O)Nc2cnc(NC(=O)c3ccco3)cc2C)c1 | -10 | 6 | -13 | -11 | 8 | 9 | / | /
Cc1cccc(Nc2nnc(-c3ccc(C(=O)N4C[C@H]5C[C@H](C4)c4cccc(=O)n4C5)cc3)c3ccccc23)c1 | 3 | 2 | -1 | -4 | -22 | 12 | / | /
CCCCOC(=O)c1ccc(NC(=O)c2c(Cl)ccc(Cl)c2OC)cc1 | 24* | 8 | -8 | -33 | -21 | 6 | 17 | 14
